Source: ChEMBL document CHEMBL1955832, “Facile synthesis, characterization and pharmacological activities of 3,6-disubstituted 1,2,4-triazolo[3,4-b][1,3,4]thiadiazoles and 5,6-dihydro-3,6-disubstituted-1,2,4-triazolo[3,4-b][1,3,4]thiadiazoles” (2012)
≈ marks a conversion by molar mass, not a printed value. Calls of active or inactive are those of the source. The calls are words filed in the database; no cut-off is given here.

How the values were obtained:
Klebsiella pneumoniae [1] = experiment: Antibacterial activity against recultured Klebsiella pneumoniae at MIC after 3 to 4 days by disc diffusion method; type: functional
Method in brief: (§1)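 Agar well diffusion: seeded agar plates dried 1 h at 37 °C, wells punched and filled with test compound at MIC level in DMSO; DMSO solvent control. Plates in triplicate, kept at 37 °C for 3–4 days; zone of inhibition read.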

Pseudomonas aeruginosa [2] = experiment: Antibacterial activity against Pseudomonas aeruginosa ATTC 27853 at MIC after 3 to 4 days by disc diffusion method; type: functional; method in brief: as §1
Aspergillus fumigatus [3] = experiment: Antifungal activity against Aspergillus fumigatus NCIM 902 by serial plate dilution method; type: functional
Aspergillus flavus [4] = experiment: Antifungal activity against Aspergillus flavus NCIM 524 by serial plate dilution method; type: functional
[5] = tested on: Trichophyton mentagrophytes; experiment: Antifungal activity against recultured Trichophyton mentagrophytes at MIC after 3 to 4 days; type: functional
Klebsiella pneumoniae [6] = experiment: Antibacterial activity against recultured Klebsiella pneumoniae after 16 to 18 hrs by serial dilution method; type: functional
Method in brief: (§2)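 Serial drug dilutions in Mueller-Hinton broth adjusted to pH 5.0 with phosphate buffer, inoculated with standardized bacterial suspension, incubated 16–18 h at 37 °C; MIC taken as lowest concentration without conspicuous growth.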

Escherichia coli [7] = experiment: Antibacterial activity against Escherichia coli ATTC 25922 after 16 to 18 hrs by serial dilution method; type: functional; method in brief: as §2
Talaromyces marneffei [8] = experiment: Antifungal activity against recultured Penicillium marneffei at MIC after 3 to 4 days; type: functional
Staphylococcus aureus [9] = experiment: Antibacterial activity against Staphylococcus aureus ATTC 25923 after 16 to 18 hrs by serial dilution method; type: functional; method in brief: as §2
Aspergillus flavus [10] = experiment: Antifungal activity against Aspergillus flavus NCIM 524 at MIC after 3 to 4 days; type: functional
Mus musculus [11] = experiment: Analgesic activity Wistar albino mouse assessed as tail withdrawal latency time at 100 mg/kg, po administered by intragastric tube after 180 mins (reference value: 1.363 +/- 0.1297 sec); type: functional
Aspergillus fumigatus [12] = experiment: Antifungal activity against Aspergillus fumigatus NCIM 902 at MIC after 3 to 4 days; type: functional
Mus musculus [13] = experiment: Analgesic activity Wistar albino mouse assessed as tail withdrawal latency time at 100 mg/kg, po administered by intragastric tube after 120 mins (reference value: 1.363 +/- 0.1297 sec); type: functional
Pseudomonas aeruginosa [14] = experiment: Antibacterial activity against Pseudomonas aeruginosa ATTC 27853 after 16 to 18 hrs by serial dilution method; type: functional; method in brief: as §2
Mus musculus [15] = experiment: Analgesic activity Wistar albino mouse assessed as tail withdrawal latency time at 100 mg/kg, po administered by intragastric tube after 60 mins (reference value: 1.363 +/- 0.1297 sec); type: functional
[16] = tested on: Trichophyton mentagrophytes; experiment: Antifungal activity against recultured Trichophyton mentagrophytes by serial plate dilution method; type: functional
Escherichia coli [17] = experiment: Antibacterial activity against Escherichia coli ATTC 25922 at MIC after 3 to 4 days by disc diffusion method; type: functional; method in brief: as §1
Talaromyces marneffei [18] = experiment: Antifungal activity against recultured Penicillium marneffei by serial plate dilution method; type: functional
Staphylococcus aureus [19] = experiment: Antibacterial activity against Staphylococcus aureus ATTC 25923 at MIC after 3 to 4 days by disc diffusion method; type: functional; method in brief: as §1
Rattus norvegicus = experiment: Antiinflammatory activity rat assessed as reduction of carrageenan-induced paw oedema at 100 mg/kg, po administered 30 mins before carrageenan challenge measured after 60 to 180 mins; type: functional, organism-based; design: dose 100 mg/kg
Method in brief: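 Rats randomly assigned, 100 mg/kg orally as suspension in 1% carboxymethyl cellulose, 30 min before carrageenan injected into right hind paw. Paw thickness measured with vernier callipers at 60, 120 and 180 min. Diclofenac reference; mean ± SEM, n = 6, vs vehicle control.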

SMILES	diameter of the inhibition zone (DIZ) (Klebsiella pneumoniae [1])	diameter of the inhibition zone (DIZ) (Pseudomonas aeruginosa [2])	MIC (Aspergillus fumigatus [3])	MIC (Aspergillus flavus [4])	diameter of the inhibition zone (DIZ) [5]	MIC (Klebsiella pneumoniae [6])	MIC (Escherichia coli [7])	diameter of the inhibition zone (DIZ) (Talaromyces marneffei [8])	MIC (Staphylococcus aureus [9])	diameter of the inhibition zone (DIZ) (Aspergillus flavus [10])	Time (Mus musculus [11])	diameter of the inhibition zone (DIZ) (Aspergillus fumigatus [12])	Time (Mus musculus [13])	MIC (Pseudomonas aeruginosa [14])	Time (Mus musculus [15])	MIC [16]	diameter of the inhibition zone (DIZ) (Escherichia coli [17])	MIC (Talaromyces marneffei [18])	diameter of the inhibition zone (DIZ) (Staphylococcus aureus [19])	Activity (Rattus norvegicus)
COc1ccc(Br)c(-c2nnc3sc(-c4cc(C)cc(C)c4)nn23)c1	16 mm	16 mm	15.1 µM (≈ 6.25 µg/mL)	15.1 µM (≈ 6.25 µg/mL)	16 mm	15.1 µM (≈ 6.25 µg/mL)	15.1 µM (≈ 6.25 µg/mL)	11 mm	30.1 µM (≈ 12.5 µg/mL)	16 mm	2.238 s	16 mm	2.075 s	15.1 µM (≈ 6.25 µg/mL)	2.175 s	15.1 µM (≈ 6.25 µg/mL)	16 mm	30.1 µM (≈ 12.5 µg/mL)	11 mm	
COc1ccc(-c2nn3c(-c4cc(OC)ccc4Br)nnc3s2)cc1	16 mm	16 mm	15 µM (≈ 6.25 µg/mL)	29.9 µM (≈ 12.5 µg/mL)	16 mm	15 µM (≈ 6.25 µg/mL)	15 µM (≈ 6.25 µg/mL)	11 mm	15 µM (≈ 6.25 µg/mL)	11 mm	2.44 s	16 mm	2.674 s	15 µM (≈ 6.25 µg/mL)	2.379 s	15 µM (≈ 6.25 µg/mL)	16 mm	29.9 µM (≈ 12.5 µg/mL)	16 mm	Active
COc1ccc(Br)c(-c2nnc3sc(-c4ccccc4)nn23)c1	11 mm	11 mm	32.3 µM (≈ 12.5 µg/mL)	32.3 µM (≈ 12.5 µg/mL)	11 mm	32.3 µM (≈ 12.5 µg/mL)	32.3 µM (≈ 12.5 µg/mL)	16 mm	32.3 µM (≈ 12.5 µg/mL)	11 mm	2.5 s	11 mm	2.125 s	32.3 µM (≈ 12.5 µg/mL)	1.963 s	32.3 µM (≈ 12.5 µg/mL)	11 mm	16.1 µM (≈ 6.25 µg/mL)	11 mm	
COc1ccc(C2Nn3c(nnc3-c3cc(OC)ccc3Br)S2)c(OC)c1 (configuration not stated)	16 mm	16 mm	27.8 µM (≈ 12.5 µg/mL)	27.8 µM (≈ 12.5 µg/mL)	11 mm	13.9 µM (≈ 6.25 µg/mL)	13.9 µM (≈ 6.25 µg/mL)	16 mm	27.8 µM (≈ 12.5 µg/mL)	11 mm	2.492 s	11 mm	2.642 s	13.9 µM (≈ 6.25 µg/mL)	2.39 s	27.8 µM (≈ 12.5 µg/mL)	16 mm	13.9 µM (≈ 6.25 µg/mL)	11 mm	Active
COc1ccc(Br)c(-c2nnc3n2NC(c2ccc(C)cc2)S3)c1 (configuration not stated)	16 mm	16 mm	15.5 µM (≈ 6.25 µg/mL)	15.5 µM (≈ 6.25 µg/mL)	11 mm	15.5 µM (≈ 6.25 µg/mL)	15.5 µM (≈ 6.25 µg/mL)	11 mm	31 µM (≈ 12.5 µg/mL)	16 mm	2.438 s	16 mm	2.643 s	15.5 µM (≈ 6.25 µg/mL)	2.403 s	31 µM (≈ 12.5 µg/mL)	16 mm	31 µM (≈ 12.5 µg/mL)	11 mm	Active
COc1ccc(Br)c(-c2nnc3n2NC(c2ccccc2)S3)c1 (configuration not stated)	11 mm	11 mm	6.25 µM (≈ 2.43 µg/mL)	12.5 µM (≈ 4.87 µg/mL)	11 mm	32.1 µM (≈ 12.5 µg/mL)	16.1 µM (≈ 6.25 µg/mL)	16 mm	32.1 µM (≈ 12.5 µg/mL)	11 mm	3.391 s	16 mm	3.46 s	32.1 µM (≈ 12.5 µg/mL)	3.181 s	12.5 µM (≈ 4.87 µg/mL)	16 mm	6.25 µM (≈ 2.43 µg/mL)	11 mm	
